According to PubChem BioAssay:
The source made the active and inactive calls.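 Rule for the calls, unless noted: active = viability loss from added drug above about 55%, and viability with drug at most 40%, in both replicates (limit read from the data, passing the limit was not always enough); inconclusive = both conditions met in only one replicate; inactive = neither replicate meets both conditions.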

Columns and labels:
[1] = HUVEC growth inhibition – cell-based, human, primary screen (AID 575;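 active = viability at or below 30% in both replicate assays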;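 note: 100% = median of untreated cell wells with 0.1% DMSO on each plate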); details: HUVEC proliferation, CellTiter-Glo luminescence, 72 h; at 10 µM; stronger effect = lower value
Method in brief: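 Assay system: Primary human umbilical vein endothelial cells | Quantity: 1250 cells per well | Medium: Supplemented EBM, 2% fetal bovine serum | Detection: CellTiter-Glo luminescence measuring cellular ATP | Read-out: % viability vs DMSO wells | Plate: Collagen-coated 384-well format | Times: 72 h exposure, 37 °C, 5% CO2, 30 min RT equilibration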

[2] = growth inhibitors of H69AR lung tumor, primary screen, human, duplicate replicates (AID 580;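 active = viability at or under a set limit in both replicates, limit being median viability minus 3 SD, cut at about 48% in these data, passing the limit was not always enough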;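 note: 100% = mean luminescence of untreated wells and 0% = no signal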); details: H69AR lung tumor cells viability, ATP luminescence, 72 h; at 10 µM; stronger effect = lower value
[3] = reversal of MRP1-mediated doxorubicin resistance, pilot screen, H69AR cells, doxorubicin co-treatment (AID 601); details: CellTiter-Glo, 72 h, at 10 µM; for differential viability (reversal): stronger effect = higher value
[4] = 384-well plate pilot, post-Golgi transport modulator project, inhibition of yeast transport mutant growth (AID 636; in the data active = inhibition above about 31%); details: absorbance 615 nm, about 18 h, stronger effect = higher value
[5] = growth suppression of yeast trafficking mutant, preliminary HTS, modulators of trafficking downstream of Golgi apparatus project, 1536-format plate, OD 615 nm (AID 637; in the data active = inhibition above about 30%); details: yeast transport mutant growth, absorbance 615 nm, 18 h; stronger effect = higher value
[6] = SK-BR-3 cell growth inhibitors, pilot screen, 24 h, human (AID 572;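 active = viability at or below 10% of carrier control in both of two separate runs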;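 note: compound exposure lasted between 18 and 24 h rather than exactly 24 h; 100% = carrier-treated control wells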); details: SK-BR-3 viability, CellTiter-Glo luminescence, at 10 µM, stronger effect = lower value
[7] = H69AR cells + 2 uM doxorubicin, measured here: viability with 2 uM doxorubicin, stronger effect = lower value
[8] = H69AR cells, compound alone cytotoxicity

| Compound | viability [1] | viability [2] | differential viability (reversal) ([3]; H69AR cells + 2 uM doxorubicin) | viability [3, 7] [%] | viability [3, 8] [%] | inhibition [4] | inhibition [5] | viability [6] |
| --- | --- | --- | --- | --- | --- | --- | --- | --- |
| Cn1nc(-c2ccc(C(=O)NCC3CCCO3)cc2)c2ccccc2c1=O (configuration not stated) | 88.3% (inactive) | 84.7% (inactive) | 13.5% (inactive) | 71.2 | 84.7 | -3.12% (inactive) | 7.14% (inactive) |  |
| COc1cccc(CN2C(=O)C3(C(C#N)=C(N)OC4=C3C(=O)CCC4)c3ccccc32)c1 (configuration not stated) |  |  | -2.01% (inactive) | 12.6 | 10.6 | 84.2% (active) | 51.6% (active) | 104% (inactive) |
| Cc1nnc(NC2CCCCC2)[nH]c1=O | 87.5% (inactive) | 87.1% (inactive) | 6.85% (inactive) | 80.3 | 87.1 | -5.19% (inactive) | 3.02% (inactive) |  |
| CCOC(=O)NC(=O)CSc1nnc(C)s1 | 115% (inactive) | 105% (inactive) | 8.07% (inactive) | 96.5 | 105 | -4.08% (inactive) | 3.65% (inactive) |  |
| COc1ccc(CN(C(=O)CSc2nnc(-c3ccccc3F)o2)c2ccc(F)cc2)cc1 | 101% (inactive) | 101% (inactive) | 2.2% (inactive) | 98.8 | 101 | -5.2% (inactive) | 2.7% (inactive) |  |
| COc1cc2nc(N3CCN(C(=O)c4ccco4)CC3)nc(N)c2cc1OC |  |  | -13.4% (inactive) | 28.9 | 15.4 | 2.47% (inactive) | -0.17% (inactive) | 53% (inactive) |
| CC(C)Cn1c2c(c(O)c(C(=O)Nc3ncccc3O)c1=O)CCCC2 |  |  | -10.7% (inactive) | 63.1 | 52.4 | -2% (inactive) | -2.91% (inactive) | 91% (inactive) |
| COC(=O)c1ccccc1NC(=O)c1ccc(-c2ccccc2F)o1 |  |  | 7.71% (inactive) | 53.2 | 60.9 | -8.36% (inactive) | -2.74% (inactive) | 89% (inactive) |
| CNCCCN1c2ccccc2CCc2ccccc21 | 82.1% (inactive) | 90.4% (inactive) | 14.6% (inactive) | 75.8 | 90.4 |  |  |  |
| CC(=O)C(Sc1ncnc2c1nnn2-c1ccc(F)cc1)C(=O)N(C)C (configuration not stated) |  |  | -12.3% (inactive) | 61 | 48.7 | -3.12% (inactive) | 4.1% (inactive) | 136% (inactive) |
| O=C(c1cc(-c2cccs2)on1)N1CCc2ccccc2C1 | 103% (inactive) | 104% (inactive) | 21.8% (inactive) | 81.8 | 104 | -2.24% (inactive) | -0.48% (inactive) |  |
| C[C@]12CC[C@@H]3c4ccc(OC(=O)c5ccccc5)cc4CC[C@H]3[C@@H]1CC[C@@H]2O |  |  | -9.02% (inactive) | 48 | 39 | 2.73% (inactive) | 32% (active) | 78% (inactive) |
| COc1ccc(OC)c(-c2nc3c(C)n[nH]c(=O)c3[nH]2)c1 | 79.1% (inactive) | 69.5% (inactive) | -21.3% (inactive) | 90.7 | 69.5 | -6.13% (inactive) | -0.95% (inactive) |  |
| CCOC(=O)c1cc(-c2ccc(Cl)s2)nc2c1c(C)nn2C |  |  | -26.2% (inactive) | 62 | 35.8 | -1.45% (inactive) | -0.82% (inactive) | 66.5% (inactive) |
| CCOc1ccccc1N1C(=O)CC(Sc2ncccc2C(=O)O)C1=O (configuration not stated) | 97% (inactive) | 99.9% (inactive) | 12.7% (inactive) | 87.2 | 99.9 | -3.29% (inactive) | 1.59% (inactive) |  |
| Cn1c(=O)c(=O)n(C)c2cc(S(=O)(=O)N3CCN(c4cccc(C(F)(F)F)c4)CC3)ccc21 | 73% (inactive) | 93.3% (inactive) | -1% (inactive) | 94.3 | 93.3 | 0.4% (inactive) | 3.02% (inactive) |  |
| COc1ccccc1C(=O)Nc1ccccc1C(=O)N1CCCC1 | 92.3% (inactive) | 96% (inactive) | 11.9% (inactive) | 84.1 | 96 | -4.68% (inactive) | 1.27% (inactive) |  |
| Cc1cccc(-n2ncc(C#N)c2N)c1 | 109% (inactive) | 104% (inactive) | 3.67% (inactive) | 100 | 104 | -2.76% (inactive) | -1.11% (inactive) |  |
| O=C(Nc1ccc(N2CCCC2=O)cc1)c1cccc(F)c1 | 109% (inactive) | 99.9% (inactive) | 21.6% (inactive) | 78.2 | 99.9 | -4.61% (inactive) | 0.95% (inactive) |  |

| Compound | viability [1] | viability [2] | differential viability (reversal) ([3]; H69AR cells + 2 uM doxorubicin) | viability [3, 7] [%] | viability [3, 8] [%] | inhibition [4] | inhibition [5] | viability [6] |
| --- | --- | --- | --- | --- | --- | --- | --- | --- |
| Cn1c(SCC(=O)Nc2cccc3ccccc23)nc(O)cc1=O | 88.3% (inactive) | 89.7% (inactive) | -5.66% (inactive) | 95.4 | 89.7 | -4.67% (inactive) | -0.79% (inactive) |  |
| O=C(CN(c1ccc(F)cc1)S(=O)(=O)c1ccc2c(c1)OCCO2)NCC1CCCO1 (configuration not stated) | 96.5% (inactive) | 100% (inactive) | 13.4% (inactive) | 87.1 | 100 | -3.42% (inactive) | 2.54% (inactive) |  |
| CCNc1oc(COc2ccccc2F)nc1C#N | 89.8% (inactive) | 100% (inactive) | 22.9% (inactive) | 77.4 | 100 | -2.6% (inactive) | 1.43% (inactive) |  |
| O=C(c1cccnc1)N1CCN(Cc2ccc3c(c2)OCO3)CC1 | 89.6% (inactive) | 95.8% (inactive) | 14.4% (inactive) | 81.4 | 95.8 | -7.73% (inactive) | 1.75% (inactive) |  |
| N#CCCn1cnc2ccccc21 | 108% (inactive) | 104% (inactive) | 3.56% (inactive) | 100 | 104 | 0.52% (inactive) | -3.97% (inactive) |  |
| CC(O)CN(Cc1cccc(Cl)c1)CC(C)O (configuration not stated) | 100% (inactive) | 99.4% (inactive) | -0.905% (inactive) | 100 | 99.4 | -1.32% (inactive) | 4.13% (inactive) |  |
| Cc1ccc2c(COn3nnc4ccc(S(=O)(=O)N(C)C)cc43)cc(=O)oc2c1C | 79.5% (inactive) | 72.1% (inactive) | -3.53% (inactive) | 75.6 | 72.1 | -1.04% (inactive) | 2.7% (inactive) |  |
| COc1cc2c(cc1OC)CN(C(=O)COc1ccc(C#N)cc1)CC2 | 93% (inactive) | 84.8% (inactive) | -12% (inactive) | 96.8 | 84.8 | 0.52% (inactive) | -4.44% (inactive) |  |
| CCCCc1cc(=O)oc2c(CN3CCCC3)c(O)c(Cl)cc12 | 98.2% (inactive) | 96.6% (inactive) | 3.32% (inactive) | 93.3 | 96.6 | -3.16% (inactive) | 3.33% (inactive) |  |
| COc1ccc(CN(C)CC(=O)c2c(N)n(Cc3ccccc3)c(=O)n(C)c2=O)c(OC)c1 | 96.4% (inactive) | 93.9% (inactive) | 10.3% (inactive) | 83.6 | 93.9 | -3.25% (inactive) | 6.51% (inactive) |  |
| COc1cccc(Oc2ccc(N)cc2)c1 | 74.9% (inactive) | 74.8% (inactive) | -6.83% (inactive) | 81.7 | 74.8 | 0% (inactive) | -3.33% (inactive) |  |
| Cc1ccc2nc(NC(=O)CN(C)S(=O)(=O)c3cccc4nsnc34)sc2c1 | 18.1% (active) | 9.1% (active) | -15.1% (inactive) | 24.2 | 9.1 | -4.27% (inactive) | -4.29% (inactive) |  |
| Cc1c(N(C)C)nc2ccccc2c1N | 83.8% (inactive) | 84.4% (inactive) | -5.31% (inactive) | 89.7 | 84.4 | -4% (inactive) | 2.54% (inactive) |  |
| COc1ccc(S(=O)(=O)Nc2ccc3c(c2)OCO3)cc1Cl | 12.9% (active) | 87.3% (inactive) | 5.36% (inactive) | 82 | 87.3 | -6.67% (inactive) | 12.1% (inactive) |  |
| CSc1ccccc1NC(=O)CN(Cc1ccccc1)S(C)(=O)=O | 82.7% (inactive) | 93.1% (inactive) | 7.95% (inactive) | 85.2 | 93.1 | -0.78% (inactive) | 10.6% (inactive) |  |
| Nc1c(C(=O)NCCN2CCOCC2)c2nc3ccccc3nc2n1-c1ccc2c(c1)OCO2 | 51.9% (inactive) | 18.1% (active) | -8.75% (inactive) | 26.8 | 18.1 | -6.27% (inactive) | 6.19% (inactive) |  |
| Cc1c(NC(=O)C2CCCNC2=O)c(=O)n(-c2ccccc2)n1C (configuration not stated) | 107% (inactive) | 107% (inactive) | -0.405% (inactive) | 107 | 107 | -2.24% (inactive) | 3.33% (inactive) |  |
| Cc1cc(NC(=O)CCC(=O)N(CC2CCCO2)C(C(=O)NC2CCCC2)c2ccccc2C)no1 (configuration not stated) | 86.4% (inactive) | 96.7% (inactive) | 13.5% (inactive) | 83.2 | 96.7 | -2.11% (inactive) | 5.4% (inactive) |  |
| CSc1ccccc1NC(=O)c1noc2c1CCC2 | 77.8% (inactive) | 90.2% (inactive) | 1.63% (inactive) | 88.5 | 90.2 | -3.38% (inactive) | -3.49% (inactive) |  |
